Measured values from ChEMBL document CHEMBL1151742, “Design, synthesis, and characterization of high-affinity, systemically-active galanin analogues with potent anticonvulsant activities” (J Med Chem, 2008).
Structures can show the parent of a compound that is named as a salt. The source made the active and inactive calls. The calls are words filed in the database; no cut-off is given here. Square brackets hold non-standard residues; d marks the D form. Peptide text beside a SMILES is read from it. * marks the point of attachment. Fmoc = O=C(OCC1c2ccccc2-c2ccccc21)*; Cha = N[C@@H](CC1CCCCC1)C(=O)O; AMC = Cc1cc(=O)oc2cc(N*)ccc12

Tests used:
Mus musculus [1] = experiment: Anticonvulsant activity in CF1 mouse assessed as inhibition of 6 Hz corneal stimulation-induced limbic seizures at 4 mg/kg, ip administered 120 mins before 6 Hz corneal stimulation; type: functional, organism-based; parameters: dose 4 mg/kg; conditions: Limbic system
Procedure, shortened: (§1)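 Each analogue given ip at 4 mg/kg to five groups of CF-1 mice (n = 4 per group), one group per time point. Seizure challenge was 6 Hz corneal stimulation (32 mA for 3 s, corneal electrodes) at 15, 30, 60, 120 or 240 min after dosing. A mouse without a limbic seizure (jaw chomping, vibrissae twitching, forelimb clonus, Straub tail) was counted as protected.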

Galanin receptor type 1 = target: T1, Galanin receptor type 1 (Homo sapiens, UniProt P47211); experiment: Displacement of europium-labeled galanin from human GalR1 expressed in HEK293 EBNA cells; type: cell-based
T1 sequence (P47211 whole entry): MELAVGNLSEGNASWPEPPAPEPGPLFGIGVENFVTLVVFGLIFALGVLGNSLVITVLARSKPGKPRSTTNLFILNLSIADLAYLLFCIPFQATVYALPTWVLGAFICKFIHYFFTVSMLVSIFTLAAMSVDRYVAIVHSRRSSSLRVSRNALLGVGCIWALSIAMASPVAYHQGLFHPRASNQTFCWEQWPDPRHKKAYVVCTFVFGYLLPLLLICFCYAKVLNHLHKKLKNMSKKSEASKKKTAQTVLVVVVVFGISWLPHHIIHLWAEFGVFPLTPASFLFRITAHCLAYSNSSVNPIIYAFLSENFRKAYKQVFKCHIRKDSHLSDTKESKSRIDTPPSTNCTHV

Mus musculus [2] = experiment: Anticonvulsant activity in CF1 mouse assessed as inhibition of 6 Hz corneal stimulation-induced limbic seizures at 4 mg/kg, ip administered 240 mins before 6 Hz corneal stimulation; type: functional, organism-based; parameters: dose 4 mg/kg; conditions: Limbic system; procedure, shortened: as §1
Galanin receptor type 2 [3] = target: T2, Galanin receptor type 2 (Homo sapiens, UniProt O43603); experiment: Displacement of europium-labeled galanin from human GalR2 expressed in CHO-K1 cells; type: cell-based
T2 sequence (O43603 whole entry): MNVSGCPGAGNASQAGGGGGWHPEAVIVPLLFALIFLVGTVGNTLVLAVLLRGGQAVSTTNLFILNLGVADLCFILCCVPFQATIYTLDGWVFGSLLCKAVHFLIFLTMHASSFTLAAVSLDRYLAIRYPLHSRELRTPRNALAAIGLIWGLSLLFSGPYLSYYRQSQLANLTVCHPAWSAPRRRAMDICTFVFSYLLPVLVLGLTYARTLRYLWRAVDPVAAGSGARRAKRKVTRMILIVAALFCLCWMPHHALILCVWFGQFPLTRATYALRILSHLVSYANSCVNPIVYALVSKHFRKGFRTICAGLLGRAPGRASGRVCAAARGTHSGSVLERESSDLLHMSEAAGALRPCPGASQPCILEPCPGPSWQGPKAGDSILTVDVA

[4] = Metabolic stability in rat serum assessed as half life at pH 7.5; type: ADME, cell-free
Procedure, shortened: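 Peptide (final 20 µM) was incubated in 25% rat serum with 0.1 M Tris-HCl pH 7.5 at 37 °C, serum pre-warmed 10 min. Aliquots taken up to 8 h were quenched with 15% TCA in 40% isopropanol, held 15 min at -20 °C and centrifuged. Intact peptide was measured by reversed-phase HPLC peak area, and half-life was calculated from the disappearance.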

Mus musculus [5] = experiment: Anticonvulsant activity in CF1 mouse assessed as inhibition of 6 Hz corneal stimulation-induced limbic seizures at 4 mg/kg, ip administered 60 mins before 6 Hz corneal stimulation; type: functional, organism-based; parameters: dose 4 mg/kg; conditions: Limbic system; procedure, shortened: as §1
Mus musculus [6] = experiment: Anticonvulsant activity in CF1 mouse assessed as inhibition of 6 Hz corneal stimulation-induced limbic seizures at 4 mg/kg, ip administered 15 mins before 6 Hz corneal stimulation; type: functional, organism-based; parameters: dose 4 mg/kg; conditions: Limbic system; procedure, shortened: as §1
Galanin receptor type 2 [7] = target: T2, Galanin receptor type 2; experiment: Binding affinity to human GalR2

Kd (Galanin receptor type 2 [7]) [nM] | SMILES | Ki (Galanin receptor type 1) [nM] | half-life [4] [h] | other results
– | CCCCCCCCCCCCCCCC(=O)NCCCC[C@H](NC(=O)[C@H](CCCCN)NC(=O)[C@H](CCCCN)NC(=O)CNC(=O)[C@H](CC(C)C)NC(=O)[C@H](CC(C)C)NC(=O)[C@H](Cc1ccc(O)cc1)NC(=O)CNC(=O)[C@H](C)NC(=O)[C@H](CO)NC(=O)[C@H](CC(N)=O)NC(=O)[C@H](CC(C)C)NC(=O)[C@@H](NC(=O)[C@H](Cc1c[nH]c2ccccc12)NC(=O)CNC)[C@@H](C)O)C(=O)N[C@@H](CCCCN)C(N)=O | 25.5 | 5.6 | Activity (Mus musculus [1]): inactive; Activity (Mus musculus [2]): inactive; Ki (Galanin receptor type 2 [3]): 75 nM
– | CCCCCCCCCCCCCCCC(=O)NCCCC[C@H](NC(=O)[C@H](CCCNC(=N)N)NC(=O)[C@H](CCCNC(=N)N)NC(=O)[C@@H]1CCCN1C(=O)CNC(=O)[C@H](CC(C)C)NC(=O)[C@H](CC(C)C)NC(=O)[C@H](Cc1ccc(O)cc1)NC(=O)CNC(=O)[C@H](C)NC(=O)[C@H](CO)NC(=O)[C@H](CC(N)=O)NC(=O)[C@H](CC(C)C)NC(=O)[C@@H](NC(=O)[C@H](Cc1c[nH]c2ccccc12)NC(=O)CNC)[C@@H](C)O)C(=O)N[C@@H](CCCNC(=N)N)C(N)=O | – | – | Activity (Mus musculus [2]): inactive; Activity (Mus musculus [5]): Active
– | CCCCCCCCCCCCCCCC(=O)NCCCC[C@H](NC(=O)[C@H](CCCCN)NC(=O)[C@H](CCCCN)NC(=O)[C@@H]1CCCN1C(=O)CNC(=O)[C@H](CC(C)C)NC(=O)[C@H](CC(C)C)NC(=O)[C@H](Cc1ccc(O)cc1)NC(=O)CNC(=O)[C@H](C)NC(=O)[C@H](CO)NC(=O)[C@H](CC(N)=O)NC(=O)[C@H](CC(C)C)NC(=O)[C@@H](NC(=O)[C@H](Cc1c[nH]c2ccccc12)NC(=O)CCCCCN)[C@@H](C)O)C(=O)N[C@@H](CCCCN)C(N)=O | 21.5 | > 10 | Activity (Mus musculus [6]): Active; Ki (Galanin receptor type 2 [3]): 51 nM
> 100000 | COC(=O)[C@H](CCCCN)NC(=O)[C@]1(C)NC(=O)c2nc(oc2C)[C@](C)(C(=O)NC2c3ccccc3-c3ccccc32)NC(=O)c2nc(oc2C)[C@](C)(C(=O)NCC2CCCCC2)NC(=O)c2nc1oc2C [GALMIC TFA] | – | – | –
– | CCCCCCCCCCCCCCCC(=O)NCCCC[C@H](NC(=O)[C@@H](CCCCN)NC(=O)[C@@H](CCCCN)NC(=O)[C@@H]1CCCN1C(=O)CNC(=O)[C@H](CC(C)C)NC(=O)[C@H](CC(C)C)NC(=O)[C@H](Cc1ccc(O)cc1)NC(=O)CNC(=O)[C@H](C)NC(=O)[C@H](CO)NC(=O)[C@H](CC(N)=O)NC(=O)[C@H](CC(C)C)NC(=O)[C@@H](NC(=O)[C@H](Cc1c[nH]c2ccccc12)NC(=O)CNC)[C@@H](C)O)C(=O)N[C@H](CCCCN)C(N)=O | 0.9 | > 10 | –
24000 | Cc1cc(=O)oc2cc(NC(=O)[C@@H](CCCCN)NC(=O)[C@H](CC3CCCCC3)NC(=O)OCC3c4ccccc4-c4ccccc43)ccc12 [GALNON] (Fmoc-[Cha]-[dK]-{AMC}) | – | – | –
1.8 | CC(C)C[C@H](NC(=O)[C@H](CC(C)C)NC(=O)[C@H](Cc1ccc(O)cc1)NC(=O)CNC(=O)[C@H](C)NC(=O)[C@H](CO)NC(=O)[C@H](CC(N)=O)NC(=O)[C@H](CC(C)C)NC(=O)[C@@H](NC(=O)[C@@H](N)Cc1c[nH]c2ccccc12)[C@@H](C)O)C(=O)O | – | – | –
